According to ChEMBL document CHEMBL1932986, “Synthesis and in vitro antimycobacterial activity of compounds derived from (R)- and (S)-2-amino-1-butanol - The crucial role of the configuration” (Eur J Med Chem, 2012):
Values after ≈ are worked out from the molar mass of the structure shown. Active and inactive are the calls of the source. The rule behind the calls is not given here.

How the values were obtained:
[1] = tested on: Mycobacterium tuberculosis; assay: Antimycobacterial activity against Mycobacterium tuberculosis H37Rv after 45 days; type: functional
How it was run: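 Canetti proportion method. Compound in DMSO is added to Löwenstein–Jensen egg medium before coagulation (30 min, 85 °C), tested at three levels plus a lower one where needed. Tubes are inoculated with H37Rv at 10⁵ cells/ml and incubated 45 days at 37 °C. Colony counts versus drug-free control give percentage inhibition.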

[2] = tested on: Mycobacterium tuberculosis; assay: Ratio of ethambutol dihydrochloride MIC to compound MIC for Mycobacterium tuberculosis H37Rv; type: functional
[3] = Selectivity index, ratio of IC50 for human HEK293T cells to MIC for Mycobacterium tuberculosis H37Rv; type: functional, HEK-293T
Penicillium chrysogenum = assay: Antifungal activity against Penicillium chrysogenum CECT 2802 at 50 mg/ml after 72 hrs by agar diffusion test; type: functional; details: for zone of inhibition at 50000 µg/mL: CECT 2802, 72 h, read-out: DIZ
How it was run: (§1)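 Agar diffusion: yeasts grown on yeast peptone dextrose agar and fungi on potato dextrose agar. Wells are filled with […] of compound solution in DMSO at various concentrations, and the clear-zone diameter is measured. Bracketed values give the lowest concentration (mg/ml) that produces a zone >11 mm. A first screen is run at 50 mg/ml.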

[4] = Solubility of the compound in deionized water; type: physicochemical
HEK-293T = assay: Cytotoxicity against human HEK293T cells after 72 hrs by MTT assay; type: cell-based
How it was run: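 293T cells in RPMI-1640 with 10% heat-inactivated FCS and 2 mM L-glutamine, 37 °C, 5% CO2. Cells seeded at 3.5 × 10⁵ cells/ml, grown 24 h, then exposed 72 h to DMSO-diluted compounds (final solvent ≤0.5%), ≥8 wells per concentration. MTT added 4 h, formazan dissolved in 5% HCOOH/2-propanol, absorbance read at 580 nm. IC50 obtained by sigmoidal nonlinear regression against untreated control.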

Bacillus = assay: Antibacterial activity against Bacillus idosus B 241 at 50 mg/ml after 24 hrs by agar diffusion test; type: functional; details: for zone of inhibition at 50000 µg/mL: B 241, 24 h, read-out: DIZ
How it was run: (§2)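 Agar diffusion: wells in agar filled with […] DMSO solution of compound at various concentrations; diameter of clear zone around application point measured. Bacteria grown 24 h at 37 °C on nutrient agar. Compounds first screened at 50 mg/ml; those active then tested at lower concentrations. Bracketed value = lowest concentration (mg/ml) giving zone >11 mm, reported only if activity retained at ≤1.25 mg/ml.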

Micrococcus luteus [5] = assay: Antibacterial activity against Sarcina lutea ATCC 9341 at 50 mg/ml after 24 hrs by agar diffusion test; type: functional; details: for zone of inhibition at 50000 µg/mL: ATCC 9341, 24 h, read-out: DIZ
How it was run: (§3)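 Agar diffusion: bacteria grown 24 h at 37 °C on nutrient agar. Wells in the agar are filled with […] of compound solution in DMSO at various concentrations. The diameter of the clear zone around the application point is measured. Bracketed values give the lowest concentration (mg/ml) that produces a zone >11 mm. A first screen is run at 50 mg/ml.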

Saccharomyces cerevisiae = assay: Antifungal activity against Saccharomyces cerevisiae ATCC 9763 at 50 mg/ml after 72 hrs by agar diffusion test; type: functional; details: for zone of inhibition at 50000 µg/mL: ATCC 9763, 72 h, read-out: DIZ; how it was run: as §1
Bacillus subtilis = assay: Antibacterial activity against Bacillus subtilis ATCC 6633 at 50 mg/ml after 24 hrs by agar diffusion test; type: functional; how it was run: as §2
Acinetobacter johnsonii = assay: Antibacterial activity against Acinetobacter johnsonii ATCC 17909 at 50 mg/ml after 24 hrs by agar diffusion test; type: functional; details: for zone of inhibition at 50000 µg/mL: ATCC 17909, 24 h, read-out: DIZ; how it was run: as §2
Priestia megaterium = assay: Antibacterial activity against Bacillus megaterium NRRL 1353895 at 50 mg/ml after 24 hrs by agar diffusion test; type: functional; details: for zone of inhibition at 50000 µg/mL: NRRL 1353895, 24 h, read-out: DIZ; how it was run: as §2
Staphylococcus aureus = assay: Antibacterial activity against Staphylococcus aureus NRRL B 313 at 50 mg/ml after 24 hrs by agar diffusion test; type: functional; details: for zone of inhibition at 50000 µg/mL: NRRL B 313, 24 h, read-out: DIZ; how it was run: as §3
Bacillus mycoides = assay: Antibacterial activity against Bacillus mycoides DSMZ 274 at 50 mg/ml after 24 hrs by agar diffusion test; type: functional; details: for zone of inhibition at 50000 µg/mL: DSMZ 274, 24 h, read-out: DIZ; how it was run: as §2
Bacillus cereus = assay: Antibacterial activity against Bacillus cereus ATCC 11778 at 50 mg/ml after 24 hrs by agar diffusion test; type: functional; details: for zone of inhibition at 50000 µg/mL: ATCC 11778, 24 h, read-out: DIZ; how it was run: as §2
Micrococcus luteus [6] = assay: Antibacterial activity against Micrococcus luteus ATCC 9631 at 50 mg/ml after 24 hrs by agar diffusion test; type: functional; how it was run: as §2
Escherichia coli = assay: Antibacterial activity against Escherichia coli ATCC 8739 at 50 mg/ml after 24 hrs by agar diffusion test; type: functional; details: for zone of inhibition at 50000 µg/mL: ATCC 8739, 24 h, read-out: DIZ; how it was run: as §2
Candida tropicalis = assay: Antifungal activity against Candida tropicalis ATCC 20336 at 50 mg/ml after 72 hrs by agar diffusion test; type: functional; details: for zone of inhibition at 50000 µg/mL: ATCC 20336, 72 h, read-out: DIZ; how it was run: as §1

SMILES	MIC [1]	Ratio [2]	diameter of the inhibition zone (DIZ) (Penicillium chrysogenum)	diameter of the inhibition zone (DIZ) (Bacillus)	diameter of the inhibition zone (DIZ) (Micrococcus luteus [5])	diameter of the inhibition zone (DIZ) (Saccharomyces cerevisiae)	diameter of the inhibition zone (DIZ) (Bacillus subtilis)	diameter of the inhibition zone (DIZ) (Acinetobacter johnsonii)	diameter of the inhibition zone (DIZ) (Priestia megaterium)	diameter of the inhibition zone (DIZ) (Staphylococcus aureus)	diameter of the inhibition zone (DIZ) (Bacillus mycoides)	diameter of the inhibition zone (DIZ) (Bacillus cereus)	diameter of the inhibition zone (DIZ) (Micrococcus luteus [6])	diameter of the inhibition zone (DIZ) (Escherichia coli)	diameter of the inhibition zone (DIZ) (Candida tropicalis)	also measured
CC[C@@H](CO)N1Cc2ccccc2C1=O	> 31.2 µM	2														
CC[C@H](CO)Nc1ccc2c3c(cccc13)C(=O)N([C@H](CC)CO)C2=O	14 µM (≈ 5 µg/mL)		inactive	inactive	inactive	inactive	inactive	inactive	inactive	inactive	inactive	inactive				Selectivity Index [3]: 3.4; solubility [4]: < 1000 µg/mL; IC50 (HEK-293T): 47 µM
CC[C@@H](CO)NC(=O)c1ccccc1O	> 23.9 µM	2														
CC[C@H](CO)NC(=O)c1ccc(N(C)C)cc1	8.46 µM (≈ 2 µg/mL)		inactive	inactive	inactive	inactive	inactive	inactive	inactive	inactive	inactive	inactive	inactive	inactive	inactive	Selectivity Index [3]: 20.5; solubility [4]: 1500 µg/mL (≈ 6.35 mM); IC50 (HEK-293T): 173 µM
CCNC(=O)N[C@@H](CC)CO	> 24.4 µM	2														
CC(C)=CCC/C(C)=C/CNCCNC1C2CC3CC(C2)CC1C3 (centres undefined) [SQ109]		35														
CC[C@@H](CO)NC(=O)/C=C/c1ccccc1	> 22.8 µM	2														
CC[C@H](CO)NC(=O)/C=C/c1ccccc1	9.12 µM (≈ 2 µg/mL)			inactive			inactive	inactive					inactive	inactive		Selectivity Index [3]: 23.1; solubility [4]: < 1000 µg/mL; IC50 (HEK-293T): 211 µM; zone of inhibition at 50000 µg/mL (Candida tropicalis): 11 mm; zone of inhibition at 50000 µg/mL (Micrococcus luteus [5]): 15 mm; zone of inhibition at 50000 µg/mL (Saccharomyces cerevisiae): 13 mm; zone of inhibition at 50000 µg/mL (Priestia megaterium): 12 mm; zone of inhibition at 50000 µg/mL (Staphylococcus aureus): 12 mm; zone of inhibition at 50000 µg/mL (Bacillus mycoides): 12 mm; zone of inhibition at 50000 µg/mL (Bacillus cereus): 12 mm
CC[C@@H](CO)NCCN[C@@H](CC)CO.Cl.Cl [ETHAMBUTOL HYDROCHLORIDE]	7.22 µM															solubility [4]: 100000 µg/mL
CC[C@@H](CO)NC(=O)c1ccccc1C(=O)N[C@@H](CC)CO	> 16.2 µM	2														
CC[C@H](CO)NC1c2ccccc2-c2ccccc21	19.7 µM (≈ 5 µg/mL)						inactive					inactive				zone of inhibition at 50000 µg/mL (Penicillium chrysogenum): 20 mm; zone of inhibition at 50000 µg/mL (Micrococcus luteus [6]; ATCC 9631, 24 h, read-out: DIZ): 17 mm; zone of inhibition at 50000 µg/mL (Escherichia coli): 12 mm; zone of inhibition at 50000 µg/mL (Bacillus): 15 mm; zone of inhibition at 50000 µg/mL (Candida tropicalis): 17 mm; zone of inhibition at 50000 µg/mL (Micrococcus luteus [5]): 17 mm; zone of inhibition at 50000 µg/mL (Saccharomyces cerevisiae): 22 mm; zone of inhibition at 50000 µg/mL (Acinetobacter johnsonii): 16 mm; zone of inhibition at 50000 µg/mL (Priestia megaterium): 22 mm; zone of inhibition at 50000 µg/mL (Staphylococcus aureus): 12 mm; zone of inhibition at 50000 µg/mL (Bacillus mycoides): 17 mm
CC[C@H](CO)N1C(=O)CCC1=O	> 29.2 µM		inactive	inactive	inactive	inactive	inactive	inactive	inactive	inactive	inactive	inactive	inactive	inactive	inactive	
CC[C@H](CO)NC(=O)c1ccncc1	> 25.7 µM		inactive	inactive	inactive	inactive	inactive	inactive	inactive	inactive	inactive	inactive	inactive	inactive	inactive	
CC[C@H](CO)N1Cc2ccccc2C1	10.5 µM (≈ 2 µg/mL)															Selectivity Index [3]: 11.7; zone of inhibition at 50000 µg/mL (Penicillium chrysogenum): 10 mm; solubility [4]: < 1000 µg/mL; IC50 (HEK-293T): 122 µM; zone of inhibition at 50000 µg/mL (Escherichia coli): 25 mm; zone of inhibition at 50000 µg/mL (Bacillus): 20 mm; zone of inhibition at 50000 µg/mL (Candida tropicalis): 21 mm; zone of inhibition at 50000 µg/mL (Saccharomyces cerevisiae): 16 mm; zone of inhibition at 50000 µg/mL (Bacillus subtilis; ATCC 6633, 24 h, read-out: DIZ): 11 mm; zone of inhibition at 50000 µg/mL (Staphylococcus aureus): 25 mm; zone of inhibition at 50000 µg/mL (Bacillus mycoides): 23 mm; zone of inhibition at 50000 µg/mL (Bacillus cereus): 25 mm
CC[C@H](CO)N1C(=O)c2cccc3cccc(c23)C1=O	> 18.6 µM			inactive	inactive	inactive	inactive	inactive	inactive	inactive	inactive	inactive	inactive	inactive	inactive	zone of inhibition at 50000 µg/mL (Penicillium chrysogenum): 10 mm
CC[C@H](CO)NCc1ccncc1	27.7 µM (≈ 5 µg/mL)		inactive	inactive	inactive	inactive	inactive	inactive	inactive	inactive	inactive	inactive	inactive	inactive	inactive	
CC[C@@H](CO)NP(=O)(c1ccccc1)c1ccccc1	> 17.3 µM	2														
CC[C@H](CO)n1cnc2ccccc2c1=O	22.9 µM (≈ 5 µg/mL)		inactive		inactive	inactive	inactive		inactive	inactive	inactive	inactive	inactive	inactive	inactive	zone of inhibition at 50000 µg/mL (Bacillus): 14 mm; zone of inhibition at 50000 µg/mL (Acinetobacter johnsonii): 14 mm
